{
  "source": "paper PMC9845116",
  "about": "(Saudi Pharmaceutical Journal : SPJ, 2022)",
  "format_in_all_cases": "cell-based",
  "key": {"A549": {"system": "A549", "test": "MTT cell viability assay, A549"}, "[1]": {"system": "human liver cell line L-O2", "test": "Cytotoxic activity on human liver cells", "how_it_was_run": "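L-02 cells were grown in DMEM with 10 % FBS and 1 % penicillin–streptomycin at 37 °C, 5 % CO2, then seeded at 2 × 10^4 cells per well in 96-well plates. Test compounds were made as 20 mM DMSO stocks and applied at various concentrations for 48 h. MTT (5 mg/mL stock in PBS) was added for 4 h at 37 °C in the dark. Formazan was dissolved in DMSO and read at 490 nm; triplicate experiments.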"}, "Hela cells [2]": {"system": "Hela cells", "test": "Hoechst 33,258 staining assay", "settings": "increasing concentration 0.5-4 μM, 24 h", "how_it_was_run": "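HeLa cells seeded at 1 × 10^4/well in twelve-well plates and grown 24 h in regular medium. Treated 24 h with test compound (0, 0.5, 1, 2, 4 μM) or 5-Fu (5.0 μM). Washed twice with PBS, stained with Hoechst 33,258 for 30 min in the incubator, washed, then imaged by fluorescence microscopy for apoptotic nuclear and cell morphology.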"}, "Hela cells [3]": {"system": "Hela cells", "test": "Annexin V-FITC/PI apoptosis assay", "settings": "24 h (control 14.06 %)"}, "Hela": {"system": "Hela", "test": "MTT cell viability assay, Hela", "settings": "for IC50: 48 h"}, "Hela cells [4]": {"system": "Hela cells", "test": "Colony formation assay, Hela", "settings": "0.5 mM (so in the source), vs 5-Fu 5 μM", "how_it_was_run": "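HeLa cells were seeded at 1500 per well in six-well plates and grown 48 h in regular medium. Cells were exposed to test compound or 5-Fu (positive control) at indicated concentrations for 7 days. They were then PBS-washed, fixed with paraformaldehyde 30 min, stained with crystal violet 30 min, and photographed. Clone formation rate was quantified; mean ± SD of three separate experiments.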"}, "HepG2": {"system": "HepG2", "test": "MTT cell viability assay, HepG2"}, "MCF-7": {"system": "MCF-7", "test": "MTT cell viability assay, MCF-7"}, "MCF-7 cells": {"system": "MCF-7 cells", "test": "Colony formation assay, MCF-7", "settings": "0.5 mM (so in the source), vs 5-Fu 5 μM", "how_it_was_run": "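MCF-7 cells grown in DMEM with 10 % FBS and 1 % penicillin–streptomycin at 37 °C, 5 % CO2. Seeded at 1500 cells/well in six-well plates, grown 48 h, then exposed to test compound or 5-Fu for 7 days. Washed with PBS, fixed with paraformaldehyde for 30 min, stained with crystal violet for 30 min, photographed. Clone formation rate quantified; mean ± SD of three separate experiments.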"}},
  "note": "Where two headings read alike, the source gives them in different places.",
  "data": [
    {"smiles": "COc1cc(OC)c(C(=O)/C=C/c2ccc(Br)cn2)c(OC)c1", "note": "[B3, (E)-3-(5-bromopyridin-2-yl)-1-(2,4,6-trimethoxyphenyl)prop-2-en-1-one]", "values": [
      {"measurement": "IC50", "setting": "A549; Homo sapiens, A549, 48 h, read-out: IC50(μM) A549", "result": "5.19 ± 0.23", "unit": "µM"},
      {"measurement": "inhibitory effect on cell viability over time, A549", "setting": "A549; MTT at 24 h, 48 h and 72 h", "result": "excellent inhibitory effect"},
      {"measurement": "toxicity on normal cells", "setting": "[1]", "result": "low toxicity to normal cells"},
      {"measurement": "morphological changes of Hela cells", "setting": "Hela cells [2]", "result": "cells shrinkage, nuclear division and formation of apoptotic bodies"},
      {"measurement": "apoptosis index", "setting": "Hela cells [3]; 0.5 μM", "result": 16.78, "unit": "%"},
      {"measurement": "apoptosis index", "setting": "Hela cells [3]; 1 μM", "result": 26.41, "unit": "%"},
      {"measurement": "apoptosis index", "setting": "Hela cells [3]; 2 μM", "result": 30.95, "unit": "%"},
      {"measurement": "apoptosis index", "setting": "Hela cells [3]; 4 μM", "result": 39.8, "unit": "%"},
      {"measurement": "fold potency than 5-fluorocrail, Hela", "setting": "Hela; Hela cells, vs 5-Fu", "result": "over 10 fold"},
      {"measurement": "IC50", "setting": "Hela; Homo sapiens, HeLa, read-out: IC50(μM) Hela, MTT, 48 h, Hela", "result": 3.2, "unit": "µM"},
      {"measurement": "inhibitory effect on cell viability over time, Hela", "setting": "Hela; MTT at 24 h, 48 h and 72 h", "result": "excellent inhibitory effect"},
      {"measurement": "IC50", "setting": "Hela; read-out: IC50(μM) Hela, MTT, Hela", "result": "3.2 ± 0.21", "unit": "µM"},
      {"measurement": "colony formation, Hela", "setting": "Hela cells [4]", "result": "slightly better than the positive control"},
      {"measurement": "IC50", "setting": "HepG2; Homo sapiens, HepG2, 48 h, read-out: IC50(μM) HepG2", "result": "5.81 ± 0.37", "unit": "µM"},
      {"measurement": "inhibitory effect on cell viability over time, HepG2", "setting": "HepG2; MTT at 24 h, 48 h and 72 h", "result": "excellent inhibitory effect"},
      {"measurement": "IC50", "setting": "MCF-7; Homo sapiens, MCF7, 48 h, read-out: IC50(μM) MCF-7, MTT, 48 h, MCF-7", "result": 3.85, "unit": "µM"},
      {"measurement": "fold potency than 5-fluorocrail, MCF-7", "setting": "MCF-7; MCF-7 cells, vs 5-Fu", "result": "over 10 fold"},
      {"measurement": "inhibitory effect on cell viability over time, MCF-7", "setting": "MCF-7; MTT at 24 h, 48 h and 72 h", "result": "excellent inhibitory effect"},
      {"measurement": "IC50", "setting": "MCF-7; read-out: IC50(μM) MCF-7, MTT, 48 h, MCF-7", "result": "3.85 ± 0.28", "unit": "µM"},
      {"measurement": "colony formation, MCF-7", "setting": "MCF-7 cells", "result": "slightly better than the positive control"}
    ]}
  ]
}
